# Active and inactive are the calls of the source. The calls are words filed in the database; no cut-off is given here.
# Experiments:
# [1] = target: T1, Steroid hormone receptor ERR1 (Homo sapiens, UniProt P11474); test: Inverse agonist activity at GAL4-DNA binding domain-fused human ERRalpha ligand binding domain expressed in HEK293 cells assessed as inhibition of transcriptional activity after 48 hrs by luciferase reporter gene assay; assay type: cell-based
# T1 sequence (P11474 whole entry): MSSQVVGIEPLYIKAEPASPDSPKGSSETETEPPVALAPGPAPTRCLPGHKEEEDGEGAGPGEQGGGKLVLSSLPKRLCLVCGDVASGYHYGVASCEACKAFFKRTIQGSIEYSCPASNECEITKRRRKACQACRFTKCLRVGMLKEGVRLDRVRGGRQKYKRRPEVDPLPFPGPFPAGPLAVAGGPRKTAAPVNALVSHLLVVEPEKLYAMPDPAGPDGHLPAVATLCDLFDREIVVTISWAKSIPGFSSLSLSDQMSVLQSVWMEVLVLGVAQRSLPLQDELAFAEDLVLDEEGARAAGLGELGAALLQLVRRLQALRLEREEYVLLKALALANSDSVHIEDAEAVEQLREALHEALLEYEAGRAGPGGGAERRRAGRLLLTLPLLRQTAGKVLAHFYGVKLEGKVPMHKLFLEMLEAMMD
# Method in brief: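 HEK293 cells at 1×10⁵/well in DMEM with 10% FBS, transfected at 70-80% confluency. Per well: 20 ng GAL4-DBD-ERRα-LBD, 20 ng UAS-Luc reporter and 5 ng pRL-TK control. After 6 h at 37°C, vehicle (0.05% DMSO) or compound added for 48 h. Dual-luciferase read-out.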
# [2] = tested on: MDA-MB-231; test: Antiproliferative activity against ER deficient human MDA-MB-231 cells after 48 hrs by CCK-8 assay; assay type: functional, cell-based; details: MDA-MB-231, 48 h
# Method in brief: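 Cells seeded in 96-well plates and cultured overnight, then exposed to a range of compound concentrations for 48 h. CCK-8 reagent added and incubated 2 h at 37°C. Read-out is optical density at 450 nm. MDA-MB-231 maintained in L-15 with 10% FBS, L-glutamine, sodium pyruvate, pen/strep at 37°C, 5% CO2.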
# [3] = tested on: MDA-MB-435; test: Antiproliferative activity against ER deficient human MDA-MB-435 cells after 48 hrs by CCK-8 assay; assay type: functional, cell-based; details: MDA-MB-435, 48 h
# [4] = tested on: T47D; test: Antiproliferative activity against human T47D cells harboring ER after 48 hrs by CCK-8 assay; assay type: functional, cell-based
# [5] = tested on: MCF7; test: Antiproliferative activity against human MCF7 cells harboring ER after 48 hrs by CCK-8 assay; assay type: functional, cell-based; details: MCF7, 48 h
# [6] = tested on: HeLa; test: Antiproliferative activity against human HeLa cells after 48 hrs by CCK-8 assay; assay type: functional, cell-based
# [7] = tested on: PC-3; test: Antiproliferative activity against human PC3 cells after 48 hrs by CCK-8 assay; assay type: functional, cell-based; details: PC-3, 48 h
# [8] = tested on: LNCaP; test: Antiproliferative activity against human LNCAP cells after 48 hrs by CCK-8 assay; assay type: functional, cell-based
# [9] = tested on: A549; test: Antiproliferative activity against human A549 cells after 48 hrs by CCK-8 assay; assay type: functional, cell-based; details: A549, 48 h
# [10] = tested on: MDA-MB-231; test: Inhibition of cell migration in human MDA-MB-231 cells […] by crystal violet staining-based transwell assay; assay type: functional
# [11] = tested on: MDA-MB-231; test: Induction of ROS generation in human MDA-MB-231 cells after 24 hrs by DCFH-DA staining based fluorescence assay; assay type: functional, cell-based
# Method in brief: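 MDA-MB-231 cells in 96-well plates pretreated with 1-30 µmol/l compound for 24 h at 37 °C. Then loaded with DCFH-DA (10 µmol/l) for 30 min. Fluorescence read at ex 488/em 535 nm on a plate reader and expressed relative to untreated cells. Mean ± SEM, n=4.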
# [12] = target: T2, Steroid hormone receptor ERR1 (Homo sapiens) (UniProt P11474); test: Inverse agonist activity at ERRalpha in human MDA-MB-231 cells assessed as down regulation of PGC-1alpha mRNA expression at 5 to 10 uM after 48 hrs by qRT-PCR analysis; assay type: cell-based
# T2 sequence (whole entry): T1 sequence (P11474 whole entry)
# Method in brief: (§1)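 MDA-MB-231 cells in 6-well plates at […]. Exposed to vehicle (DMSO) or compound for 48 h, then mRNA of ERRα target genes (PGC-1α, PDK4, osteopontin/SPP1, pS2/TFF1) quantified by real-time RT-PCR. Mean ± S.E.M. of three independent experiments.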
# [13] = target: T2, Steroid hormone receptor ERR1 (Homo sapiens); test: Inverse agonist activity at ERRalpha in human MDA-MB-231 cells assessed as down regulation of PDK4 mRNA expression at 5 to 10 uM after 48 hrs by qRT-PCR analysis; assay type: cell-based; method in brief: as §1
# [14] = target: T2, Steroid hormone receptor ERR1 (Homo sapiens); test: Inverse agonist activity at ERRalpha in human MDA-MB-231 cells assessed as down regulation of osteopontin mRNA expression at 5 to 10 uM after 48 hrs by qRT-PCR analysis; assay type: cell-based; method in brief: as §1
# [15] = target: T2, Steroid hormone receptor ERR1 (Homo sapiens); test: Inverse agonist activity at ERRalpha in human MDA-MB-231 cells assessed as down regulation of pS2 mRNA expression at 5 to 10 uM after 48 hrs by qRT-PCR analysis; assay type: cell-based; method in brief: as §1
# [16] = target: T2, Steroid hormone receptor ERR1 (Homo sapiens); test: (§2) Inhibition of fluorescein-labeled PGC-1alpha binding to GAL4-DNA binding domain-fused human ERRalpha ligand binding domain expressed in HEK293 cells in presence of terbium chelate by TR-FRET assay; assay type: cell-based
# [17] = target: T1, Steroid hormone receptor ERR1; test: as §2; assay type: cell-based
# [18] = tested on: MDA-MB-231; test: Antitumor activity against human MDA-MB-231 cells xenografted in BALB/c nude mouse assessed as tumor size at 30 mg/kg administered every other day for 28 days measured after 30 days relative to control; assay type: functional
# Method in brief: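 MDA-MB-231 cells suspended in PBS injected subcutaneously into the right flank of 6-week-old BALB/c nude mice. Once tumors averaged >100 mm³, mice were randomized into groups of 10 and given vehicle, test compound or cyclophosphamide 30 mg/kg, dosed every other day. Mice were weighed 3 times weekly. Tumor volume = length × width² × 0.5 and was compared with the vehicle group.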
# [19] = tested on: MDA-MB-231; test: Antitumor activity against human MDA-MB-231 cells xenografted in BALB/c nude mouse assessed as tumor volume at 30 mg/kg administered every other day for 28 days and measured after 30 days (reference value: 1500 mm3); assay type: functional
# [20] = tested on: MDA-MB-231; test: Effect on steady state ERRalpha mRNA expression in human MDA-MB-231 cells at 5 to 10 uM after 48 hrs by qRT-PCR analysis; assay type: ADME, cell-based; details: mda-mb-231, 48 h
# [21] = tested on: MDA-MB-231; test: Antitumor activity against human MDA-MB-231 cells xenografted in BALB/c nude mouse assessed as reduction in tumor growth at 30 to 100 mg/kg administered every other day […]; assay type: functional, organism-based
# [22] = tested on: MDA-MB-231; test: Cell migration rate in human MDA-MB-231 cells at 5 uM after 48 hrs by crystal violet staining-based transwell assay relative to control; details: MDA-MB-231, 48 h
# [23] = tested on: MDA-MB-231; test: Cell migration rate in human MDA-MB-231 cells at 10 uM after 48 hrs by crystal violet staining-based transwell assay relative to control; details: MDA-MB-231, 48 h
# [24] = tested on: MDA-MB-231; test: Cell migration rate in human MDA-MB-231 cells at 20 uM after 48 hrs by crystal violet staining-based transwell assay relative to control; details: MDA-MB-231, 48 h
# [25] = tested on: MDA-MB-231; test: Induction of apoptosis in human in human MDA-MB-231 cells at 10 uM after 48 hrs by Annexin V-FITC staining based fluorescence microscopic analysis
compound,measurement,setting,value
CCOc1cc(NS(C)(=O)=O)c(OCC)cc1CNC(=O)Nc1ccc(OCC)c(C(=O)NCc2ccc(OC)cc2)c1,IC50,[1],1.9 µM
same,IC50,[2],1.46 µM
same,IC50,[3],2.53 µM
same,IC50,[4],8.31 µM
same,IC50,[5],14.1 µM
same,IC50,[6],6.25 µM
same,IC50,[7],5.01 µM
same,IC50,[8],11.4 µM
same,IC50,[9],4.84 µM
same,inhibition,[10],Dose-dependent effect
same,Activity,[11],Active
same,Activity,[12],Active
same,Activity,[13],Active
same,Activity,[14],Active
same,Activity,[15],Active
same,inhibition,[16],Dose-dependent effect
same,IC50,[17],0.61 µM
same,Activity,[18],40.9%
same,Activity,[19],720 mm3
same,Activity,[20],Non-Toxic
same,TGI,[21],Active
same,migration rate % at 5 µM,[22],53.2%
same,migration rate % at 10 µM,[23],39.3%
same,migration rate % at 20 µM,[24],17.8%
same,Activity,[25],Active
CCOc1cc(NS(C)(=O)=O)c(OCC)cc1CNC(=O)Nc1ccc(OCC)c(C(=O)NCc2ccccc2)c1,IC50,[1],3.81 µM
CCOc1cc(NS(C)(=O)=O)c(OCC)cc1CNC(=O)Nc1ccccc1,IC50,[1],21.1 µM
CCCCOc1ccc(NC(=O)NCc2cc(OCC)c(NS(C)(=O)=O)cc2OCC)cc1C(=O)OC,IC50,[1],3.43 µM
CCOc1cc(NS(C)(=O)=O)c(OCC)cc1CNC(=O)Nc1ccc(OCC)c(C(=O)Nc2ccccc2)c1,IC50,[1],3.72 µM
CCOc1cc(NS(C)(=O)=O)c(OCC)cc1CNC(=O)Nc1ccc(OCC)c(C(=O)Nc2ccc(C)cc2)c1,IC50,[1],3.04 µM
O=P1(N(CCCl)CCCl)NCCCO1 (centres undefined) [CYCLOPHOSPHAMIDE ANHYDROUS],Activity,[18],50.1%
CCOc1cc(NS(C)(=O)=O)c(OCC)cc1CNC(=O)Nc1ccc(OCC)c(C(=O)NC(C)C)c1,IC50,[1],3.48 µM
CCOc1cc(NS(C)(=O)=O)c(OCC)cc1CNC(=O)Nc1ccc(OCC)c(C(=O)Nc2cccc(OC)c2)c1,IC50,[1],4.23 µM
CCOc1cc(NS(C)(=O)=O)c(OCC)cc1CNC(=O)Nc1ccc(OCc2ccccc2)c(C(=O)OC)c1,IC50,[1],4.06 µM

# Reference: ChEMBL document CHEMBL4138107, “The discovery of novel, potent ERR-alpha inverse agonists for the treatment of triple negative breast cancer” (Eur J Med Chem, 2017)
